This series has as its system MS2 coat protein. The series is described as follows: apparent Kd, MS2 coat protein; higher = weaker binding; RNA-MaP array; FMN 200 µM where present. The essentials: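 Stalled E. coli RNA polymerase transcribed the designs on Illumina sequencing-chip clusters. SNAP-549-labelled MS2 coat protein was titrated from 0.7 or 1.5 nM, doubling to 3 µM, without and then with constant ligand, in 100 mM Tris-HCl pH 7.5, 80 mM KCl, 4 mM MgCl2, BSA, DTT, yeast tRNA and Tween-20. Per-cluster binding curves were fitted to green signal normalised to red-channel RNA signal and control-cluster median Fmax. The apparent Kd is the median of the filtered fits.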

Setting [1] is: designed as: ON switch for flavin mononucleotide, no ligand.
Where [2] appears, read: ligand present: flavin mononucleotide, designed as: ON switch for flavin mononucleotide.
Where [3] appears, read: designed as: OFF switch for flavin mononucleotide, no ligand.
Setting [4] is: ligand present: flavin mononucleotide, designed as: OFF switch for flavin mononucleotide.

Usually apparent Kd stands for the concentration giving half-maximal binding under the conditions of the assay. With “GAGUGGUAAAGAGGAUAUGCAUUGUUAUUAAAUGCAGAAGGUUUUAACAUGAGGAUCACCCAUGUAGGACUAUUCCUGUGUUUC”, the “apparent Kd” value was found to be 0.0148 µM under setting [1] and 0.0122 µM under setting [2].

“AAAAGGCAAGGAUAUACAUGAGGAUCACCCAUGUAAUUCCCGUCGGGAUGACCGAUAUGUAGAAGGUGCAUUAA”: the “apparent Kd” value runs as follows: under setting [3], 0.0201 µM; under setting [4], 0.0433 µM.

As to “GUUACAUGAGGAUCACCCAUGUAUGUGUGGGAGUAAGUGUCUUAGGAUAUCUAUCAUUUAAUAUAAGAGAAGGAAGAUUGUUGU”, the “apparent Kd” value turned out to be 0.109 µM under setting [1] and 0.14 µM under setting [2].

With “AAGUUAUUAGGAUAUACUUGUGCGAACCAAACGUUGAUAUUACAUGAGGAUCACCCAUGUAGAAGGAAUAAAAA”, the “apparent Kd” value is 0.0357 µM under setting [3] and 0.0251 µM under setting [4].

Consider “CGUGCUAUGUAGAAGGCAGAUCUGAUUCAGAUCUGAGGAUAUACAUGAGGAUCACCCAUGUUAUGCACCAGCACGAGAGUGCAA”, for which the “apparent Kd” value by setting is: under setting [3], 0.00631 µM; under setting [4], 0.0105 µM.

In the case of “CGGUAUCGACAGAAGGACGUAGCACAUGAGGAUCACCCAUGUCCGUAAUGUAGGAUAUGUACGGCCGAUCUCACGCAACACUAA”, the “apparent Kd” value is, setting by setting: under setting [1], 0.0371 µM; under setting [2], 0.013 µM.

For the sequence “GGUACUCAAAGAGUACCAAUACGAACAUGAGGAUCACCCAUGUAGGAUAUGCUACAAAAGGAGUAGCAGAAGGACAUGUGCCUA”, the “apparent Kd” value by setting is: under setting [3], 0.013 µM; under setting [4], 0.0608 µM.

For “UCAUCAACGGGCGGGUCGGUUGGACAUGAGGAUCACCCAUGUAGAAGGACCGGUGGGCUCCGGCGGUAGGAUAUACAUUUGGUG”, the “apparent Kd” value reads like this: under setting [3], 0.00814 µM; under setting [4], 0.0133 µM.

In the case of “UGUAUGGACAGAGGAUAUACCGAUAGGAUCUACUAUCGAAUAAUCCUCACAUGAGGAUCACCCAUGUAGAAGGCUGUCCAUACU”, the “apparent Kd” value reads like this: under setting [3], 0.0212 µM; under setting [4], 0.142 µM.

As to “AUAAUAGAGUCAGGAUAUGGACAUGAGGAUCACCCAUGUGCAGGGAUCCUCCCAGAAGGGACAUCUAAACAAAAGGCGCUAUCC”, the “apparent Kd” value under setting [3] turned out to be 0.307 µM and the “apparent Kd” value under setting [4] is 0.147 µM.

Turning to “UUACUAUUGGAGAAGGCUCGAUAAUAUAUAAUGGGAGGAUAUCCAACAUGAGGAUCACCCAUGUUUCACCCAUAUGAGGAUCAC”, the “apparent Kd” value turned out to be 0.0126 µM under setting [3] and 0.0132 µM under setting [4].

In the case of “GAUUUUUCUGAGGAUAUUGCAUCACCCGAUCUAUAAGAAGGCAGAACAUGAGGAUCACCCAUGUGGGUUUCUAG”, the “apparent Kd” value under setting [3] amounted to 0.0221 µM and the “apparent Kd” value under setting [4] was determined as 0.0456 µM.

On to “AGUAAGAUGCAGAAGGUGUUAGCUAGAGCUACGACAUGAGGAUCACCCAUGUACUAGAAACAGUACAAGGAUAUGCAUCUUACG”, for which the “apparent Kd” value under setting [1] was found to be 0.0166 µM and the “apparent Kd” value under setting [2] is 0.00647 µM.

As for “UGUCGGAGCAGAGGAUAUUACAUGAGGAUCACCCAUGUAUGAACCAAUAGCUAGAAACAGCAAUGUAAGAAGGCUGCUCCGACA”, the “apparent Kd” value is, setting by setting: under setting [3], 0.00897 µM; under setting [4], 0.113 µM.

Consider “GUAGAGUCAGGAUAUACAGAAAGUGGCUGGAAAACAGUGGCACAUGAGGAUCACCCAUGUAGAAGGGACUCUAC”, for which the “apparent Kd” value came out at 0.0894 µM under setting [3] and 0.215 µM under setting [4].

In the case of “CGCCUCAGUUCAGGAUAUGUAUGGGUCUAACGAACAGAAGGGAACAUGAGGAUCACCCAUGUAAAUAGGGCCAAAGGCUAGAUC”, the “apparent Kd” value is 0.0417 µM under setting [3] and 0.175 µM under setting [4].

As to “CCGUGGCAAGGAUAUACAUAGGAGAGGAAGGCAAGAGGUGGACAUGAGGAUCACCCAUGUAGAAGGUGCAGAUC”, the “apparent Kd” value reads like this: under setting [3], 0.226 µM; under setting [4], 0.236 µM.

With “GCAUAGGACAGAGGAUAUACGUGCUAGAGAUACUAGCAAAAUUUCCUCACAUGAGGAUCACCCAUGUAGAAGGCUGUCCUAUCG”, the “apparent Kd” value runs as follows: under setting [3], 0.0175 µM; under setting [4], 0.422 µM.

With “GGGAGACAUGAGGAUCACCCAUGUGAAAACGUGUGAGGAUAUGUAUGGAAACCAUACUGUACAGAAGGCACUUGUC”, the “apparent Kd” value by setting is: under setting [1], 0.0538 µM; under setting [2], 0.041 µM.

With “GUCAAGUGAGGAUAUGAUUGUACAGCAGACUAGCGUCUGCAUCAGAAGGCACAUGAGGAUCACCCAUGUUUGUC”, the “apparent Kd” value reads like this: under setting [3], 0.0206 µM; under setting [4], 0.0171 µM.

These data come from the EternaBench riboswitch data.
